Measurements published in ChEMBL document CHEMBL1126279, “Antiallergic and cytoprotective activity of new N-phenylbenzamido acid derivatives” (1992).
Calls of active or inactive are those of the source. The rule behind the calls is not given here.

What was measured:
[1] = test system: Rattus norvegicus; assay: Antiallergic activity against rat passive cutaneous anaphylaxis (PCA) reaction induced by 25 mg/kg of ovalbumin given iv (bolus).; format: functional; conditions: read-out: ID50 (the source's name)
[2] = test system: Rattus norvegicus; assay: Cytoprotective activity against ethanol-induced gastric lesions in male conscious rats; format: functional; conditions: Stomach, read-out: ID50 (the source's name)
Outline: (§1)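 Male rats (140–160 g) were fasted 24 h with water allowed. Lesions were induced by 1.5 mL oral absolute ethanol. Drugs were given iv (5 mL/kg) as sodium salt in saline, 15 min before. Stomachs were scored blind at 1 h for necrotic lesion length categories and counts (lesion index). Each agent was given at ≥3 doses, groups of five. % effect vs control was computed, and ID50 came from log-dose regression.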

[3] = organism: Rattus norvegicus; assay: Inhibition of rat passive cutaneous anaphylaxis reaction; Inactive.; format: functional, organism-based
Outline: (§2)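 IgE antiserum was raised in male Sprague-Dawley rats by im ovalbumin (25 mg) in Bordetella pertussis suspension, and sera were pooled 14 days later. Naive young rats received 0.05 mL antiserum intradermally at two back sites. After 24 h they were challenged iv with saline containing egg albumin plus Evans blue and killed 30 min later to measure wheal axes. Compounds were given as sodium salt in saline, im, 15 min pre-challenge, at ≥3 doses (n ≥ 15). ID50 was derived by log-dose regression with p = 0.05 fiducial limits.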

[4] = test system: Rattus norvegicus; assay: Cytoprotective activity against ethanol-induced gastric lesions in male conscious rats; Inactive.; format: functional, organism-based; conditions: Stomach; outline: as §1
[5] = organism: Rattus norvegicus; assay: Compound was evaluated for antiallergic activity against rat passive cutaneous anaphylaxis (PCA); format: functional; conditions: read-out: ID50 (the source's name); outline: as §2
[6] = test system: Rattus norvegicus; assay: Antiallergic activity against rat passive cutaneous anaphylaxis (PCA) reaction induced by 25 mg/kg of ovalbumin given iv(bolus); format: functional; conditions: read-out: ID50 (the source's name)
[7] = test system: Rattus norvegicus; assay: Compound was evaluated for cytoprotective activity against acetic acid-induced gastric lesions in male conscious rats; format: functional; conditions: Stomach, read-out: ID50 (the source's name)
Outline: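 Under ether anesthesia, 50 µL of 30% acetic acid was injected into the gastric submucosa of fasted male rats (140–160 g). Drugs were given im at −0.5, 4 and 21 h. […] Agents were given at five dose levels in groups of five, or in duplicate at 100 mg/kg.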

[8] = test system: Rattus norvegicus; assay: Compound was evaluated for cytoprotective activity against glucose-induced gastric lesions in male conscious rats; format: functional; conditions: Stomach, read-out: ID50 (the source's name)
Outline: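 Male rats (180–200 g) were fasted 24 h, then fed solely an aqueous glucose liquid meal. Drugs were given sc twice daily for 9 days. Lesions were scored by number of necrotic lesions and extent of impaired rumen area, and % effect vs control was calculated. Agents were given at four dose levels in groups of five in duplicate, or in duplicate at 100 mg/kg.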

[9] = test system: Rattus norvegicus; assay: Compound was evaluated for cytoprotective activity against sodium chloride-induced gastric lesions in male conscious rats; format: functional; conditions: Stomach, read-out: ID50 (the source's name)
Outline: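 Male rats (140–160 g) were fasted 24 h. Lesions were induced by oral 1.5 mL/animal 25% (w/v) NaCl. Drugs were given iv (5 mL/kg) 15 min before. Stomachs were scored blind at 1 h by lesion index, and % effect vs control was calculated. Some agents were given at five dose levels in groups of five; others in duplicate at 30 and 100 mg/kg. ID50 came from log-dose regression.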

SMILES	ED50 [1] [mg/kg]	ED50 [2] [mg/kg]	ID50 [3]	ID50 [4]	further results
O=C(Nc1ccccc1)c1ccc(-c2nn[nH]n2)cc1	8.4	40	–	–	–
NC(=O)c1ccc(NC(=O)c2ccc(-c3nn[nH]n3)cc2)cc1	2	33	–	–	–
O=C(O)c1ccc(C(=O)Nc2cc(C(=O)O)cc(C(=O)O)c2)cc1	2.1	32.2	–	–	–
N#Cc1ccc(C(=O)Nc2cccc(-c3nn[nH]n3)c2)cc1	–	21.4	inactive	–	–
N#Cc1ccc(C(=O)Nc2cc(C(=O)O)ccc2C(=O)O)cc1	1.5	26.8	–	–	–
N#Cc1ccc(C(=O)Nc2ccc(C(=O)O)cc2C(=O)O)cc1	19.5	66.3	–	–	–
N#Cc1ccc(C(=O)Nc2cc(C(N)=O)cc(C(=O)O)c2)cc1	5.7	87.2	–	–	–
N#Cc1ccc(C(=O)Nc2ccc(C(=O)O)c(C(=O)O)c2)cc1	10.1	–	–	inactive	–
O=C(O)c1cc(NC(=O)c2cccc(Cl)c2)cc(C(=O)O)c1	–	–	inactive	inactive	–
N#Cc1ccc(C(=O)Nc2cc(C(=O)O)cc(C(=O)O)c2)cc1	1.7	32.1	–	–	–
N#Cc1ccc(NC(=O)c2ccc(C(=O)O)cc2)cc1	–	–	inactive	inactive	–
CCCc1ccc(C(=O)Nc2cc(C(=O)O)cc(C(=O)O)c2)cc1	–	94.2	–	–	ED50 [5]: 6.7 mg/kg
O=C(O)c1cc(NC(=O)c2ccc([N+](=O)[O-])cc2)cc(C(=O)O)c1	9.8	61.1	–	–	–
O=C(O)c1ccc(NC(=O)c2ccc([N+](=O)[O-])cc2)cc1	–	–	inactive	inactive	–
O=C(O)c1cc(NC(=O)c2ccc(O)cc2)cc(C(=O)O)c1	–	–	inactive	inactive	–
O=C([O-])c1cc(=O)c2c(OCC(O)COc3cccc4oc(C(=O)[O-])cc(=O)c34)cccc2o1.[Na+].[Na+] [CROMOLYN SODIUM]	1.5	50.8	–	–	–
O=C(Nc1cccc(-c2nn[nH]n2)c1)c1ccc(-c2nn[nH]n2)cc1	0.03	1.1	–	–	–
O=C(Nc1cccc(-c2nn[nH]n2)c1)c1cccc(-c2nn[nH]n2)c1	1.6	15.8	–	–	–
O=C(Nc1ccc(C(=O)O)c(C(=O)O)c1)c1ccc([N+](=O)[O-])cc1	13.2	–	–	inactive	–
N#Cc1ccc(C(=O)Nc2cccc(C(=O)O)c2C(=O)O)cc1	15.8	135	–	–	–
O=C(O)c1cc(NC(=O)c2ccc(O)c(O)c2)cc(C(=O)O)c1	–	–	inactive	inactive	–
O=C(Nc1ccccc1-c1nn[nH]n1)c1ccc(-c2nn[nH]n2)cc1	1.5	6.1	–	–	–
O=C(O)c1cc(NC(=O)c2ccc(-c3nn[nH]n3)cc2)cc(C(=O)O)c1	1.2	8.2	–	–	–
N#Cc1cccc(C(=O)Nc2cc(C(=O)O)cc(C(=O)O)c2)c1	5	140	–	–	–
O=C(O)c1cc(NC(=O)c2ccc(C(F)(F)F)cc2)cc(C(=O)O)c1	–	–	inactive	inactive	–
CCCOc1ccc(C(=O)Nc2cc(C(=O)O)cc(C(=O)O)c2)cc1	–	78	inactive	–	–

SMILES	ED50 [1] [mg/kg]	ED50 [2] [mg/kg]	ID50 [3]	ID50 [4]	further results
COc1ccc(C(=O)Nc2cc(C(=O)O)cc(C(=O)O)c2)cc1OC	–	116	inactive	–	–
O=C(Nc1ccccc1)c1cccc(-c2nn[nH]n2)c1	4.5	38.1	–	–	–
O=C(Nc1ccccc1-c1nn[nH]n1)c1cccc(-c2nn[nH]n2)c1	–	9.7	–	–	ED50 [6]: 1.4 mg/kg
N#Cc1ccc(C(=O)Nc2ccc(-c3nn[nH]n3)cc2)cc1	2.4	54.4	–	–	–
N#Cc1ccc(C(=O)Nc2cccc(C(=O)O)c2)cc1	–	–	inactive	inactive	–
O=C(O)c1cc(NC(=O)c2ccccc2)cc(C(=O)O)c1	–	–	inactive	inactive	–
O=C(O)c1cc(NC(=O)c2ccc(Cl)cc2)cc(C(=O)O)c1	–	97.3	inactive	–	–
O=C(O)c1ccc(NC(=O)c2ccc(C(=O)O)cc2)cc1	25.4	54.3	–	–	–
COc1ccc(C(=O)Nc2cc(C(=O)O)cc(C(=O)O)c2)cc1	–	–	inactive	inactive	–
O=C(O)c1cc(NC(=O)c2ccc(Cl)cc2Cl)cc(C(=O)O)c1	–	103	inactive	–	–
O=C(O)c1ccc(NC(=O)c2ccc(-c3nn[nH]n3)cc2)cc1	2.3	3.5	–	–	–
N#Cc1ccc(NC(=O)c2ccc(-c3nn[nH]n3)cc2)cc1	1.2	19.7	–	–	–
COc1ccc(/C=C/C(=O)Nc2ccccc2C(=O)O)cc1OC [TRANILAST]	3.6	–	–	inactive	–
O=C(O)c1ccc(C(=O)O)c(NC(=O)c2ccc(-c3nn[nH]n3)cc2)c1	1.2	31.1	–	–	–
CCCc1c2oc(C(=O)O)cc(=O)c2cc2c(=O)cc(C(=O)O)n(CC)c12 [NEDOCROMIL]	1.3	–	–	inactive	–
O=C(Nc1ccc(-c2nn[nH]n2)cc1)c1cccc(-c2nn[nH]n2)c1	0.05	0.6	–	–	–
COc1cc(OC)cc(C(=O)Nc2cc(C(=O)O)cc(C(=O)O)c2)c1	–	108	inactive	–	–
COc1cc(C(=O)Nc2cc(C(=O)O)cc(C(=O)O)c2)cc(OC)c1OC	–	–	inactive	inactive	–
CCCCc1ccc(C(=O)Nc2cc(C(=O)O)cc(C(=O)O)c2)cc1	12.3	91.9	–	–	–
N#Cc1ccc(C(=O)Nc2cc(CO)cc(C(=O)O)c2)cc1	–	–	inactive	inactive	–
N#Cc1ccc(C(=O)Nc2ccc(C(=O)O)cc2)cc1	–	–	inactive	inactive	–
Cc1ccc(C(=O)Nc2cc(C(=O)O)cc(C(=O)O)c2)cc1	–	–	inactive	inactive	–
O=C(O)c1cc(NC(=O)c2cc(O)cc(O)c2)cc(C(=O)O)c1	–	90.2	inactive	–	–
O=C(Nc1ccc(-c2nnn[nH]2)cc1)c1ccc(-c2nnn[nH]2)cc1 [ANDOLAST]	–	2.5	–	–	ED50 [7]: 9.4 mg/kg; ED50 [6]: 0.09 mg/kg; ED50 [8]: 23.9 mg/kg; ED50 [9]: 18.2 mg/kg
CN(C(=O)c1ccc(-c2nn[nH]n2)cc1)c1ccc(-c2nn[nH]n2)cc1	3.8	60	–	–	–
